According to ChEMBL document CHEMBL1275408, “A chemical genomic screen in Saccharomyces cerevisiae reveals a role for diphthamidation of translation elongation factor 2 in inhibition of protein synthesis by sordarin” (2008):
Activity calls are given as the source filed them. No cut-off for these calls is given here.

Tests used:
Saccharomyces cerevisiae [1] = assay: Antifungal activity against Saccharomyces cerevisiae BY4741 harboring RPS11A YDR025W mutant gene by spectrophotometry; type: functional
Outline: (§1)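 Haploid MATa BY4741 KanMX4 deletion strains pinned from frozen stocks into YPD + G418 (150 mg/liter), grown 3 days at 28°C to confluence, then pin-replicated into SC liquid with no drug or sordarin derivative GM193663 (2 ng/ml sensitivity; 62.5 ng/ml resistance). 28°C, OD595 read every 24 h for 5 days; growth scored relative to wild type on same plate and to untreated mutant.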

Saccharomyces cerevisiae [2] = assay: Antifungal activity against Saccharomyces cerevisiae BY4741 harboring CUE1 YMR264W mutant gene by spectrophotometry; type: functional
Outline: (§2)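 Screen of BY4741 KanMX4 deletion strains pre-grown 3 days at 28°C in YPD with G418 (150 mg/liter), then pinned into liquid SC containing GM193663. The sensitivity screen used 2 ng/ml; the resistance screen used 62.5 ng/ml, with validation at 62.5, 125 and 500 ng/ml. OD595 was read every 24 h over 5 days at 28°C. Growth was scored relative to wild type and to drug-free controls. Retests were at least in duplicate.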

Saccharomyces cerevisiae [3] = assay: Antifungal activity against Saccharomyces cerevisiae BY4741 harboring YMR141C mutation in unknown gene by spectrophotometry; type: functional
Outline: (§3)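 Deletion strains from the nonessential haploid MATa BY4741 collection (KanMX4 replacement) were grown in YPD with G418 at 28°C for 3 days, then pinned into liquid SC with or without sordarin derivative GM193663 (2 ng/ml for sensitivity, 62.5 ng/ml for resistance). Cultures were kept at 28°C and read at OD595 every 24 h for 5 days. Growth was scored against wild type on the same plate and against the drug-free control. Hits were retested at least in duplicate.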

Saccharomyces cerevisiae [4] = assay: Antifungal activity against Saccharomyces cerevisiae BY4741 harboring MUP3 YHL036W mutant gene by spectrophotometry; type: functional; outline: as §1
Saccharomyces cerevisiae [5] = assay: Antifungal activity against Saccharomyces cerevisiae BY4741 harboring RPS18A YDR450W mutant gene by spectrophotometry; type: functional; outline: as §1
Saccharomyces cerevisiae [6] = assay: Antifungal activity against Saccharomyces cerevisiae BY4741 harboring HEM14 YER014W mutant gene assessed as reduction in fungal growth at 2 ng/ml by spectrophotometry; type: functional, organism-based
Outline: (§4)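 Haploid BY4741 KanMX4 deletion strains pre-grown in YPD with G418 (150 mg/liter) for 3 days at 28°C. They were then pin-replicated into liquid SC with sordarin derivative GM193663 at 2 ng/ml, or without drug. Plates were incubated at 28°C and OD595 read every 24 h for 5 days. Growth was scored against wild type on the same plate and against the drug-free mutant. Hits were retested at least in duplicate.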

Saccharomyces cerevisiae [7] = assay: Antifungal activity against Saccharomyces cerevisiae BY4741 harboring DSK2 YMR276W mutant gene by spectrophotometry; type: functional; outline: as §2
Saccharomyces cerevisiae [8] = assay: Antifungal activity against Saccharomyces cerevisiae BY4741 harboring ADE4 YMR300C mutant gene by spectrophotometry; type: functional; outline: as §2
Saccharomyces cerevisiae [9] = assay: Antifungal activity against Saccharomyces cerevisiae BY4741 harboring YHL041W mutation in unknown gene by spectrophotometry; type: functional; outline: as §3
Saccharomyces cerevisiae [10] = assay: Antifungal activity against Saccharomyces cerevisiae BY4741 harboring MHP1 YJL042W mutant gene by spectrophotometry; type: functional; outline: as §2
Saccharomyces cerevisiae [11] = assay: Antifungal activity against Saccharomyces cerevisiae BY4741 harboring PRE9 YGR135W mutant gene by spectrophotometry; type: functional; outline: as §1
Saccharomyces cerevisiae [12] = assay: Antifungal activity against Saccharomyces cerevisiae BY4741 harboring EAF3 YPR023C mutant gene by spectrophotometry; type: functional; outline: as §2
Saccharomyces cerevisiae [13] = assay: Antifungal activity against Saccharomyces cerevisiae BY4741 harboring SPS1 YDR523C mutant gene assessed as reduction in fungal growth at 2 ng/ml by spectrophotometry; type: functional, organism-based
Outline: (§5)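 Deletion strains (BY4741 background) pre-grown 3 days at 28°C in YPD + G418 (150 mg/liter), then pin-replicated into SC liquid containing 2 ng/ml GM193663 or no drug. 28°C, OD595 every 24 h over 5 days; growth scored against wild type on same plate and against drug-free mutant control; hits retested at least in duplicate at 2 ng/ml.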

Saccharomyces cerevisiae [14] = assay: Antifungal activity against Saccharomyces cerevisiae BY4741 harboring DPH1 YIL103W mutant gene by spectrophotometry; type: functional; outline: as §2
Saccharomyces cerevisiae [15] = assay: Antifungal activity against Saccharomyces cerevisiae BY4741 harboring MRP21 YBL090W mutant gene by spectrophotometry; type: functional; outline: as §2
Saccharomyces cerevisiae [16] = assay: Antifungal activity against Saccharomyces cerevisiae BY4741 harboring YDR020C mutation in unknown gene by spectrophotometry; type: functional; outline: as §1
Saccharomyces cerevisiae [17] = assay: Antifungal activity against Saccharomyces cerevisiae BY4741 harboring deletion mutation in dph4 gene at 300 to 500 ng/ml after 24 hrs by liquid growth assay; type: functional
Saccharomyces cerevisiae [18] = assay: Antifungal activity against Saccharomyces cerevisiae BY4741 harboring SSQ1 YLR369W mutant gene assessed as reduction in fungal growth at 2 ng/ml by spectrophotometry; type: functional, organism-based; outline: as §5
Saccharomyces cerevisiae [19] = assay: Antifungal activity against Saccharomyces cerevisiae BY4741 harboring DPH2 YKL191W mutant gene by spectrophotometry; type: functional; outline: as §2
Saccharomyces cerevisiae [20] = assay: Antifungal activity against Saccharomyces cerevisiae BY4741 harboring FUN12 YAL035W mutant gene by spectrophotometry; type: functional; outline: as §2
Saccharomyces cerevisiae [21] = assay: Antifungal activity against Saccharomyces cerevisiae BY4741 harboring GRR1 YJR090C mutant gene by spectrophotometry; type: functional; outline: as §2
Saccharomyces cerevisiae [22] = assay: Antifungal activity against Saccharomyces cerevisiae BY4741 harboring deletion mutation in dph5 gene at 100 ng/ml by plate assay; type: functional, organism-based
Outline: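 Spot test on solid SC glucose plates with or without 100 ng/ml sordarin. Drops of 10^5 cells plus 10-fold serial dilutions of each dph deletion strain were spotted alongside the parental strain. Plates were incubated at 28°C for 6 days and imaged every 24 h.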

Saccharomyces cerevisiae [23] = assay: Antifungal activity against Saccharomyces cerevisiae BY4741 harboring YER087W mutation in unknown gene by spectrophotometry; type: functional; outline: as §3
Saccharomyces cerevisiae [24] = assay: Antifungal activity against Saccharomyces cerevisiae BY4741 harboring AMS1 YGL156W mutant gene by spectrophotometry; type: functional; outline: as §2
Saccharomyces cerevisiae [25] = assay: Antifungal activity against Saccharomyces cerevisiae BY4741 harboring MIP1 YOR330C mutant gene by spectrophotometry; type: functional; outline: as §2
Saccharomyces cerevisiae [26] = assay: Antifungal activity against Saccharomyces cerevisiae BY4741 harboring AFG3 YER017C mutant gene assessed as reduction in fungal growth at 2 ng/ml by spectrophotometry; type: functional, organism-based; outline: as §4
Saccharomyces cerevisiae [27] = assay: Antifungal activity against Saccharomyces cerevisiae BY4741 harboring ARN2 YHL047C mutant gene by spectrophotometry; type: functional; outline: as §2
Saccharomyces cerevisiae [28] = assay: Antifungal activity against Saccharomyces cerevisiae BY4741 harboring HMI1 YOL095C mutant gene by spectrophotometry; type: functional; outline: as §2
Saccharomyces cerevisiae [29] = assay: Antifungal activity against Saccharomyces cerevisiae BY4741 harboring CTF3 YLR381W mutant gene by spectrophotometry; type: functional; outline: as §2
Saccharomyces cerevisiae [30] = assay: Antifungal activity against Saccharomyces cerevisiae BY4741 harboring MTF1 YMR228W mutant gene by spectrophotometry; type: functional; outline: as §1
Saccharomyces cerevisiae [31] = assay: Antifungal activity against Saccharomyces cerevisiae BY4741 harboring YBR255W mutation in unknown gene by spectrophotometry; type: functional; outline: as §1
Saccharomyces cerevisiae [32] = assay: Antifungal activity against Saccharomyces cerevisiae BY4741 harboring DIA4 YHR011W mutant gene by spectrophotometry; type: functional; outline: as §2
Saccharomyces cerevisiae [33] = assay: Antifungal activity against Saccharomyces cerevisiae BY4741 harboring COX11 YPL132W mutant gene by spectrophotometry; type: functional; outline: as §2

For CO[C@H]1[C@@H](O)[C@H](O)[C@H](OC[C@@]23C[C@@H]4[C@H](C)CC[C@H]4[C@@]4(C=O)CC2C=C(C(C)C)[C@@]34C(=O)O)O[C@@H]1C [SORDARIN], the MIC (Saccharomyces cerevisiae [1]) was > 0.0625 µg/mL, the MIC (Saccharomyces cerevisiae [2]) was > 0.0625 µg/mL and the MIC (Saccharomyces cerevisiae [3]) was > 0.5 µg/mL. For the same compound, the MIC (Saccharomyces cerevisiae [4]) was > 0.5 µg/mL, the MIC (Saccharomyces cerevisiae [5]) was > 0.0625 µg/mL and the Activity (Saccharomyces cerevisiae [6]) was “Active”. The MIC (Saccharomyces cerevisiae [7]) was > 0.5 µg/mL, the MIC (Saccharomyces cerevisiae [8]) was > 0.5 µg/mL and the MIC (Saccharomyces cerevisiae [9]) was > 0.5 µg/mL. For the same compound, the MIC (Saccharomyces cerevisiae [10]) was > 0.125 µg/mL, the MIC (Saccharomyces cerevisiae [11]) was > 0.5 µg/mL and the MIC (Saccharomyces cerevisiae [12]) was > 0.5 µg/mL. For the same compound, the Activity (Saccharomyces cerevisiae [13]) was “Active”, the MIC (Saccharomyces cerevisiae [14]) was > 0.5 µg/mL and the MIC (Saccharomyces cerevisiae [15]) was > 0.5 µg/mL. The MIC (Saccharomyces cerevisiae [16]) was > 0.5 µg/mL, the Activity (Saccharomyces cerevisiae [17]) was 50% and the Activity (Saccharomyces cerevisiae [18]) was “Active”. The MIC (Saccharomyces cerevisiae [19]) was > 0.5 µg/mL, the MIC (Saccharomyces cerevisiae [20]) was > 0.125 µg/mL and the MIC (Saccharomyces cerevisiae [21]) was > 0.5 µg/mL. The MIC (Saccharomyces cerevisiae [22]) was “inactive”, the MIC (Saccharomyces cerevisiae [23]) was > 0.5 µg/mL and the MIC (Saccharomyces cerevisiae [24]) was > 0.125 µg/mL. For the same compound, the MIC (Saccharomyces cerevisiae [25]) was > 0.5 µg/mL, the Activity (Saccharomyces cerevisiae [26]) was “Active” and the MIC (Saccharomyces cerevisiae [27]) was > 0.5 µg/mL. The MIC (Saccharomyces cerevisiae [28]) was > 0.125 µg/mL, the MIC (Saccharomyces cerevisiae [29]) was > 0.125 µg/mL and the MIC (Saccharomyces cerevisiae [30]) was > 0.125 µg/mL. The MIC (Saccharomyces cerevisiae [31]) was > 0.5 µg/mL, the MIC (Saccharomyces cerevisiae [32]) was > 0.0625 µg/mL and the MIC (Saccharomyces cerevisiae [33]) was > 0.125 µg/mL.
